The list is not random: actives were taken first. Their share in the collection is about 0.55%.
TRPML3 ag: human mucolipin-3 channel agonism; activation, % at 3 µM; HEK293 TRPML3-YFP, Fluo-8 calcium fluorescence; 100% = the carbachol control signal; Q8TDD5; actives 0.29% (n = 220,000); AID 1448;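 active means activation above its plate's cutoff, the mean activation of the plate's test wells plus 3 SD, cut at about 12% in these data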;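 further: 0% = DMSO only wells and 100% = carbachol wells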
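Material: HEK293 cells stably carrying human TRPML3-YFP; compound dosing: single dose, 3 µM final nominal compound, 0.3% DMSO final; incubation: 1-h 37 °C dye load, 5-s basal, 120-s post-compound reads; technique: Fluo-8 intracellular calcium fluorescence, excitation 470-495 nm, emission 515-575 nm; read-out basis: percent activation from peak-to-basal fluorescence ratio, scaled between DMSO and carbachol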
V1R ag counter: V1a receptor agonism, counter-screen for OXTR agonists; P37288; CHO-V1R cells, Fluo-8 calcium fluorescence, agonist mode; 0% DMSO, 100% 3 nM vasopressin; activation, % at 3 µM; actives 0.25% (n = 320,000); AID 2797;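 active means activation above the mean activation of all tested compounds plus 3 SD, per screening run, cut at about 20% in these data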;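 further: signal is peak over basal fluorescence ratio across a 100 second FLIPR read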
OXTR ag: agonists of human oxytocin receptor. activation, % at 3 µM. P30559. CHO-OTR cells, Fluo-8 calcium fluorescence; normalized: DMSO 0%, oxytocin 100%. AID 2435. actives 0.32% (n = 320,000);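 active means activation above the mean of all tested compounds plus 3 SD, cutoff set per screening run, cut at about 20% in these data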;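 further: peak over basal fluorescence ratio from a 100 s FLIPR kinetic read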
Target sequence (P30559 whole entry, looked up): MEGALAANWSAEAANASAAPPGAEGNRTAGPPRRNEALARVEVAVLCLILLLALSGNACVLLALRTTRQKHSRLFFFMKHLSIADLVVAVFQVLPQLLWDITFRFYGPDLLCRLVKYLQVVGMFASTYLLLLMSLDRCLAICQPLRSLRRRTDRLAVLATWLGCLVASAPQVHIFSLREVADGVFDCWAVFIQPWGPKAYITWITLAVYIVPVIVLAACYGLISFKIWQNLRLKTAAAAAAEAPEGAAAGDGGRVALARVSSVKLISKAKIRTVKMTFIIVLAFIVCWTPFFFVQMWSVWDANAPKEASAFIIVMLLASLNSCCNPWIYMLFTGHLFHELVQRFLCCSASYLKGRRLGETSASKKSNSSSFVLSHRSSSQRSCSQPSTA
zfTRPN1 agonist: zebrafish TRPN1 (NompC) channel agonism | HEK293 zebrafish TRPN1-YFP, Fluo-8 calcium fluorescence; 100% = response to 87 µM carbachol | activation, % at 3 µM | actives 0.18% (n = 220,000);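 active means activation above its plate's cutoff, the mean activation of test wells on that plate plus 3 SD, cut at about 19% in these data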;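 further: 0% = DMSO alone and 100% = 87 µM carbachol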
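Control set: carbachol 87 µM as high control, DMSO as low control; system: HEK293 stable line with zebrafish TRPN1-YFP; read-out: % activation versus carbachol response; detection: intracellular calcium fluorescence with Fluo-8; doses: single test compound dose, 3 µM nominal, 0.3% DMSO; schedule: dye 1 h 37 °C plus 30 min RT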
OXTR potentiate: human OXTR potentiation. P30559. CHO-OTR cells, Fluo-8 calcium fluorescence, potentiator mode; 0% = oxytocin EC15, 100% = EC100. activation, % at 3 µM. actives 0.061% (n = 320,000). AID 2445;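 active means activation above that plate's cutoff, the mean activation of tested compounds plus 3 SD, cut at about 6.6% in these data, passing the limit was not always enough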;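 further: 100% uses oxytocin at 75 nM as the full agonist control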
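test system = CHO-OTR cells, human receptor | compound = single-point 3.0 µM | schedule = 6 min compound pre-incubation at room temperature, 100 s kinetic read | signal = Fluo-8 no-wash calcium dye fluorescence, excitation 470-495 nm, emission 515-575 nm | repeats = single well per compound, singlicate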
An asterisk follows results filed as active; / = not tested or not shown.

SMILES	TRPML3 ag	V1R ag counter	OXTR ag	zfTRPN1 agonist	OXTR potentiate
CN1CCN(c2ccc(C(F)(F)F)cc2NC(=O)Nc2ccccc2)CC1	/	33*	34*	/	-24
COc1cc(/C=C2\SC(=S)N(NS(=O)(=O)c3ccc(C)cc3)C2=O)ccc1O	24*	39*	24*	37*	-5
COCc1nnc(SCC(=O)NCc2ccccc2)n1-c1ccccc1	-1	2	0	25*	-3
COc1ccc(NC(=O)CSc2ccc3c4c(cccc24)C(=O)c2ccccc2-3)cc1	4	9	8	5	-16
CC1C/C(=C/c2ccncc2)C(=O)/C(=C/c2ccncc2)C1 (centres undefined)	3	9	7	4	-7
CC(NC(=O)Nc1ccc([N+](=O)[O-])cc1)C(c1cccs1)N1CCCC1 (centres undefined)	1	55*	33*	0	-16
CCCCCCC(=O)N1CCN(c2cc3c(cc2F)c(=O)c(C(=O)O)cn3CC)CC1	0	-1	-2	0	-1
COc1cccc(C(C(=O)NC(C)(C)C)N(C(=O)CCC(=O)Nc2cc(C)on2)c2ccc3c(c2)OCCO3)c1OC (centres undefined)	/	1	0	/	-2
CCOc1ccc(NS(=O)(=O)c2ccc(C(=O)NCc3ccccn3)cc2)cc1	/	27*	31*	/	-19
CC(=O)OCC1O[C@@H](O[C@@H]2C[C@H]3C(C)(C)[C@H](OC(C)=O)CC[C@]3(C)[C@H]3CC[C@]45C[C@]4(CC[C@H]5[C@@H](C)C[C@@H](O)[C@H](O)C(C)(C)O)[C@@]32C)[C@H](O)[C@@H](O)[C@@H]1O (some centres undefined)	0	87*	69*	1	-18
CCOc1cc(NC(=S)NCC2CCCO2)c(OCC)cc1NC(=O)CC(C)C (centres undefined)	0	0	-1	1	-5
Cn1c(N)c(-c2ccccc2)c2ccc([N+](=O)[O-])cc2c1=O	/	51*	46*	/	-17
Cc1cccc(C=Nc2ccc3c4c(cccc24)CC3)c1O	7	25*	9	9	-6
COC(=O)C1=C(C)N(Cc2ccccc2)C(=O)N[C@H]1c1cccc(C(F)(F)F)c1	/	2	-1	/	-17
COc1ccc(N=C2SCC(=O)N2CCc2ccc(OC)c(OC)c2)cc1	2	2	1	5	-6
CCOC(=O)C1CN(S(=O)(=O)c2ccc(C)cc2)CCN1S(=O)(=O)c1ccc(C)cc1 (centres undefined)	0	1	0	21*	-4
CCOC(=O)c1c(C)nc(C)c(C(=O)OCC)c1-c1ccccc1	-1	-2	-1	-1	-2
C#CCOCCOCCOCCNc1nc(N2CCN(C(=O)CCCCCCCCCCNC(=O)[C@H](CCCCN)n3cc(C)nn3)CC2)nc(N2CCN(C(=O)CCCCCCCCCCNC(=O)[C@@H]([C@H](C)CC)n3cc(CCCCCN)nn3)CC2)n1	/	38*	3	/	-13
CCCOc1ccc(C(=O)NNC(=S)NC(=O)c2cc(-c3ccc(Cl)cc3)nc3ccccc23)cc1	0	1	2	-1	-11
CCOc1ccccc1N(CC(=O)N1CCOCC1)S(=O)(=O)c1ccccc1	182*	1	0	6	0
COCCN(CC(=O)NCC1CCCO1)C(=O)CCC(=O)Nc1ccccn1 (centres undefined)	0	1	1	0	4
C=CCN(CC=C)S(=O)(=O)c1ccc2nc(NC(=O)C(C)C)sc2c1	1	22*	29*	2	-20
O=C(Nc1nnc(C(F)(F)F)s1)c1ccc(Br)s1	19*	9	19	29*	-8
CCN(CC)c1ccc2cc(-c3nc4ccccc4[nH]3)c(=O)oc2c1	55*	288*	323*	128*	-14
COc1ccccc1CCNC(=O)CSc1ccc(-c2cccs2)nn1	20*	-1	0	33*	1
CCN1CCN(c2cc(C)nc(-c3ccccc3O)n2)CC1	1	0	1	2	-7
CC1CCN(C(=O)C2CCN(S(=O)(=O)c3cnc[nH]3)CC2)CC1	0	3	4	-1	-4
CCOCCOC(=O)c1[nH]c2c(c1C)C(=O)CC(c1ccc(N(C)C)cc1)C2 (centres undefined)	2	3	1	1	-22
Cc1cccc(C)c1NC(=O)COC(=O)c1ccc2c(c1)OCO2	1	0	0	1	-9

High-throughput results as filed in PubChem.
